Measurements published in ChEMBL document CHEMBL1641414, “Synthesis and pharmacological evaluation of 4-(3,4-dichlorophenyl)-N-methyl-1,2,3,4-tetrahydronaphthalenyl amines as triple reuptake inhibitors” (Bioorg Med Chem, 2011).

Experiments:
[1] = target: Sodium-dependent dopamine transporter (Homo sapiens, UniProt Q01959); assay: Inhibition of [3H]dopamine reuptake at human DAT expressed in CHOK1 cells by scintillation counting; type: cell-based, CHO-K1
[2] = Half life in mouse liver microsome; type: ADME; details: liver microsomes
Outline: (§1)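 Microsomal stability and CYP inhibition were run by a contract laboratory under its standard protocols. Stability was measured in human and mouse liver microsomes and reported as t1/2 in min. Midazolam was the reference substrate for CYP3A4.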

[3] = target: Sodium-dependent noradrenaline transporter (Homo sapiens, UniProt P23975); assay: Inhibition of [3H]norepinephrine reuptake at human NET expressed in MDCK cells by scintillation counting; type: cell-based
Sequence of Sodium-dependent noradrenaline transporter (P23975 whole entry): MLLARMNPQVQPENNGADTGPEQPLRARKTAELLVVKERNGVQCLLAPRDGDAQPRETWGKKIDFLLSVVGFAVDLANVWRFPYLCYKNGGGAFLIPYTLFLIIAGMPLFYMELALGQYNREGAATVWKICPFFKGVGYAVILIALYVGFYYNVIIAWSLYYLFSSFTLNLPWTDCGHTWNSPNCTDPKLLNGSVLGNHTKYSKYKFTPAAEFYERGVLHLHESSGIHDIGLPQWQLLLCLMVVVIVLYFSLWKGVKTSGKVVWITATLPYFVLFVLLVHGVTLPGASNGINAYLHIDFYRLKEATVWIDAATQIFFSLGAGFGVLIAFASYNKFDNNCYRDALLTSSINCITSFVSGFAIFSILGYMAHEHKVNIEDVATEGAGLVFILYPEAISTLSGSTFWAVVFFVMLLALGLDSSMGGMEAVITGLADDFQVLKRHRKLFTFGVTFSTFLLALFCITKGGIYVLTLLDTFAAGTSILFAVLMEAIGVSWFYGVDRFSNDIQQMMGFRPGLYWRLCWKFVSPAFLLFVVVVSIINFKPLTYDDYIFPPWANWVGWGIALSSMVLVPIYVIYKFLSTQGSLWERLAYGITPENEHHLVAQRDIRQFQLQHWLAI

[4] = target: Cytochrome P450 2D6 (Homo sapiens, UniProt P10635); assay: Inhibition of CYP2D6; type: ADME; outline: as §1
Sequence of Cytochrome P450 2D6 (P10635 whole entry): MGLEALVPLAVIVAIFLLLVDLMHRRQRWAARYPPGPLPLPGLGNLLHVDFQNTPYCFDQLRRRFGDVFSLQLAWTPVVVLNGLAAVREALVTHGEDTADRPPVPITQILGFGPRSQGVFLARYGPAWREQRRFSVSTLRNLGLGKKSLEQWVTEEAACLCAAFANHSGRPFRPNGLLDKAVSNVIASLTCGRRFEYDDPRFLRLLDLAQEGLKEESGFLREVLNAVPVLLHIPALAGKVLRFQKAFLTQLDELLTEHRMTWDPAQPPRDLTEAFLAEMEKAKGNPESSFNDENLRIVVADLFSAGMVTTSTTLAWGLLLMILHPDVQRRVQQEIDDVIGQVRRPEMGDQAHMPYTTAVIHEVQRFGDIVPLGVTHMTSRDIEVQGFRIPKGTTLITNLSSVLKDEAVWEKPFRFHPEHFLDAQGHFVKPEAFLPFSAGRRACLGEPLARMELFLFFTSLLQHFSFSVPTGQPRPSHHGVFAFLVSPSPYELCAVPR

[5] = Half life in human liver microsome; type: ADME; details: liver microsomes; outline: as §1
[6] = target: Cytochrome P450 2C9 (Homo sapiens, UniProt P11712); assay: Inhibition of CYP2C9; type: ADME; outline: as §1
Sequence of Cytochrome P450 2C9 (P11712 whole entry): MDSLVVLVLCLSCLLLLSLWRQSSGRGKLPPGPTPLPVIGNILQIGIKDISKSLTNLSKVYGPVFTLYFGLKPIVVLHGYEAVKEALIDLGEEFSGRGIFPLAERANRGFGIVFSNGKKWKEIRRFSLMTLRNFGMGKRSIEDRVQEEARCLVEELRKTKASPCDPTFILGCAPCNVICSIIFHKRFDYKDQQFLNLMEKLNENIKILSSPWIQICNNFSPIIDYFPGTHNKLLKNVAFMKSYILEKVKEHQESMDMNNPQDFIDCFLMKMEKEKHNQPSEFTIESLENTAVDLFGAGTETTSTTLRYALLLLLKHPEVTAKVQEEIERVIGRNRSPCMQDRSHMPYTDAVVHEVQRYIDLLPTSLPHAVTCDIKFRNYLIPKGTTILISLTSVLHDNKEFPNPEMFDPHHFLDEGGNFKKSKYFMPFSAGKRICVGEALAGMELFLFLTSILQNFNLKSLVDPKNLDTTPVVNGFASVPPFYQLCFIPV

[7] = target: Cytochrome P450 3A4 (Homo sapiens, UniProt P08684); assay: Inhibition of CYP3A4; type: ADME; outline: as §1
Sequence of Cytochrome P450 3A4 (P08684 whole entry): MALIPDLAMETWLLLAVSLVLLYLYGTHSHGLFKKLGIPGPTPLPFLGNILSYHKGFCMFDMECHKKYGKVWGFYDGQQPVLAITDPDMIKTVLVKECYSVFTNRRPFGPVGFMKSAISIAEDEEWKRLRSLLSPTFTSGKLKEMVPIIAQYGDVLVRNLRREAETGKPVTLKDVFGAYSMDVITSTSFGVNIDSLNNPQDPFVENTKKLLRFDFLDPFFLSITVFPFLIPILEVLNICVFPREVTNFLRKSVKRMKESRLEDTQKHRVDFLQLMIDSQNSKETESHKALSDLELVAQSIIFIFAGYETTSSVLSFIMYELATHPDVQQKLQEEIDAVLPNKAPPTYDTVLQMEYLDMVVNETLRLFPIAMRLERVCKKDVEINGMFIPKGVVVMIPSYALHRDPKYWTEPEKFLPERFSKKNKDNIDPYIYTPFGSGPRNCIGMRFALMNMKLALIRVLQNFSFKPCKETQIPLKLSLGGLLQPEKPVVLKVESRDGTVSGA

[8] = target: Voltage-gated inwardly rectifying potassium channel KCNH2 (Homo sapiens, UniProt Q12809); assay: Inhibition of human ERG
Sequence of Voltage-gated inwardly rectifying potassium channel KCNH2 (Q12809 whole entry): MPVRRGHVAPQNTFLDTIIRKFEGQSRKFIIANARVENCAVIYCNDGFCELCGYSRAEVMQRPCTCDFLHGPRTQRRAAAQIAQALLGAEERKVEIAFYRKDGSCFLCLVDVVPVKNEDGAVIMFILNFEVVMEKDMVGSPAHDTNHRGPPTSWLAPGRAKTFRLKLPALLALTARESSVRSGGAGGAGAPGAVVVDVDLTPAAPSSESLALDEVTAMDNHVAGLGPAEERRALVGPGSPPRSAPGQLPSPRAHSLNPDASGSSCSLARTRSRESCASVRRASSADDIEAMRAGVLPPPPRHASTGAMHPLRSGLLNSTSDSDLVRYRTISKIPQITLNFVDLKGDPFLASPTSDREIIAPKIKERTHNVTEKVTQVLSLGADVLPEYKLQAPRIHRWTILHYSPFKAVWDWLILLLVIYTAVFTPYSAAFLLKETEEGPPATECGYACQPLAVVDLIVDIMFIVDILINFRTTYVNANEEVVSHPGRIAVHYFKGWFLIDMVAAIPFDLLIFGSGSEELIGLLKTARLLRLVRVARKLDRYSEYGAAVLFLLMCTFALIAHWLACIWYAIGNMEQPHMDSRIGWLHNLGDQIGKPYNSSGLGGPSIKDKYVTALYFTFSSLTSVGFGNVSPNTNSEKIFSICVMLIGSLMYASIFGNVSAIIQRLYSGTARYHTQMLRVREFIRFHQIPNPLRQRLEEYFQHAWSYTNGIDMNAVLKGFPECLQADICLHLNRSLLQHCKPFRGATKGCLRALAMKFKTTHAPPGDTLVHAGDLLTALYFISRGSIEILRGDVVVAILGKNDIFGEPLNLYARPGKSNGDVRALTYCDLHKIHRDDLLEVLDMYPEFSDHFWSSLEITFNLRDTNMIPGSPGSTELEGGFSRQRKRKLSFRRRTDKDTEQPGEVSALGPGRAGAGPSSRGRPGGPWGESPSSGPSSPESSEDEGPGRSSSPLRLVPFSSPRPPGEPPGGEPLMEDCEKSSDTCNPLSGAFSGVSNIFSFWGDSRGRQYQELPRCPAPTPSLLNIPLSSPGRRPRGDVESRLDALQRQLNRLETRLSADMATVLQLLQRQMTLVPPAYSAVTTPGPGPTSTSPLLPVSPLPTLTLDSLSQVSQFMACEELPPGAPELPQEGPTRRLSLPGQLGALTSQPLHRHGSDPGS

[9] = target: Cytochrome P450 2C19 (Homo sapiens, UniProt P33261); assay: Inhibition of CYP2C19; type: ADME
Sequence of Cytochrome P450 2C19 (P33261 whole entry): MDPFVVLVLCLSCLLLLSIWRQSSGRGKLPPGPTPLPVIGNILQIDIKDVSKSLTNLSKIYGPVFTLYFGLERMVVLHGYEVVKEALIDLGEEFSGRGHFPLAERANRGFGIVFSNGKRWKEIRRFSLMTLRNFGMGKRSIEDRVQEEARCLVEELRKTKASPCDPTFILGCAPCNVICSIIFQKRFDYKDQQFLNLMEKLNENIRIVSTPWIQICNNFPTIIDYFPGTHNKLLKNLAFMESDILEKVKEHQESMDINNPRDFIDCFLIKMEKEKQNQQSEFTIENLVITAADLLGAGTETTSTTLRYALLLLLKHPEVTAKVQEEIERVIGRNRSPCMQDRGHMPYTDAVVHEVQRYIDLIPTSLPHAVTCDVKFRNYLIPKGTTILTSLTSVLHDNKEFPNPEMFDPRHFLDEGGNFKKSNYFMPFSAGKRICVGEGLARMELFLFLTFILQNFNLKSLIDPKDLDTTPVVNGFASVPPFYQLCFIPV

[10] = Plasma protein binding in mouse at 3 to 30 mg/kg, po after 120 mins; type: ADME, organism-based; set-up: dose 3-30 mg/kg, route oral; details: read-out: PPB
[11] = Drug level in mouse plasma at 30 mg/kg, po after 120 mins; type: ADME, organism-based; set-up: dose 30 mg/kg, route oral; details: read-out: Drug uptake
Outline: (§2)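 Male mice given the HCl salt orally at 3, 10 or 30 mg/kg. Plasma and whole brain were sampled from the tail suspension test animals after the 120 min pretreatment. Levels reported as ng/mL for plasma and ng/g for brain.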

[12] = Drug level in mouse plasma at 3 mg/kg, po after 120 mins; type: ADME, organism-based; set-up: dose 3 mg/kg, route oral; details: read-out: Drug uptake; outline: as §2
[13] = Drug level in mouse whole brain at 10 mg/kg, po after 120 mins; type: ADME, organism-based; set-up: dose 10 mg/kg, route oral; details: in vivo, 2 h; outline: as §2
[14] = tested on: Mus musculus; assay: Antidepressant activity in po dosed mouse assessed as decrease in immobility after 120 mins by tail suspension test; type: functional, organism-based
Outline: (§3)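 Male mice (10–12 per group) dosed orally once, 120 min pretreatment, then suspended by the tail. Immobility recorded automatically for 5 min, scored blind, compared with a vehicle group. One-way ANOVA with post-hoc comparisons, p <0.05 taken as significant.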

[15] = tested on: Mus musculus; assay: Neurotoxicity in mouse assessed as effect on locomotor activity at 3 to 30 mg/kg, po; type: toxicity, organism-based; set-up: dose 3-30 mg/kg, route oral; details: in vivo
Outline: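 Mice pretreated orally with vehicle or compound, returned to the home cage, then placed individually in locomotor cages with infrared photocell beams. Horizontal and vertical activity monitored in 5 min intervals for up to 60 min; the first 5 min were assessed at 10 and 30 mg/kg. One-way ANOVA, p <0.05.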

[16] = Drug level in mouse whole brain at 3 mg/kg, po after 120 mins; type: ADME, organism-based; set-up: dose 3 mg/kg, route oral; details: in vivo, 2 h; outline: as §2
[17] = tested on: Mus musculus; assay: Antidepressant activity in mouse assessed as decrease in immobility at 10 mg/kg, po after 120 mins by tail suspension test; type: functional; details: 2 h; outline: as §3
[18] = tested on: Brain; assay: fCmax in mouse brain at 3 to 30 mg/kg, po after 120 mins; type: ADME, organism-based; set-up: dose 3-30 mg/kg, route oral; details: in vivo, 2 h
Outline: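 Brain free level estimated from measured brain concentration in the tail suspension test animals, corrected by mouse plasma protein binding.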

[19] = tested on: Mus musculus; assay: Antidepressant activity in mouse assessed as decrease in immobility at 100 mg/kg, po after 120 mins by tail suspension test; type: functional; details: 2 h; outline: as §3
[20] = Drug level in mouse plasma at 10 mg/kg, po after 120 mins; type: ADME, organism-based; set-up: dose 10 mg/kg, route oral; details: read-out: Drug uptake; outline: as §2
[21] = tested on: Mus musculus; assay: Antidepressant activity in mouse assessed as decrease in immobility at 30 mg/kg, po after 120 mins by tail suspension test; type: functional; details: 2 h; outline: as §3
[22] = Drug level in mouse whole brain at 30 mg/kg, po after 120 mins; type: ADME, organism-based; set-up: dose 30 mg/kg, route oral; details: in vivo, 2 h; outline: as §2
[23] = Ratio of drug level in whole brain to plasma of mouse at 30 mg/kg, po after 120 mins; type: ADME, organism-based; set-up: dose 30 mg/kg, route oral; details: read-out: BPR
Outline: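 Male mice were dosed orally once with the HCl salt at 3, 10 and 30 mg/kg, with a 120 min pretreatment before the 5 min tail suspension test. There were 10–12 mice per group. Afterwards, whole brain (ng/g) and plasma (ng/mL) samples were taken from the tested animals to give the brain-to-plasma ratio.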

Sequence of Sodium-dependent dopamine transporter (Q01959 whole entry): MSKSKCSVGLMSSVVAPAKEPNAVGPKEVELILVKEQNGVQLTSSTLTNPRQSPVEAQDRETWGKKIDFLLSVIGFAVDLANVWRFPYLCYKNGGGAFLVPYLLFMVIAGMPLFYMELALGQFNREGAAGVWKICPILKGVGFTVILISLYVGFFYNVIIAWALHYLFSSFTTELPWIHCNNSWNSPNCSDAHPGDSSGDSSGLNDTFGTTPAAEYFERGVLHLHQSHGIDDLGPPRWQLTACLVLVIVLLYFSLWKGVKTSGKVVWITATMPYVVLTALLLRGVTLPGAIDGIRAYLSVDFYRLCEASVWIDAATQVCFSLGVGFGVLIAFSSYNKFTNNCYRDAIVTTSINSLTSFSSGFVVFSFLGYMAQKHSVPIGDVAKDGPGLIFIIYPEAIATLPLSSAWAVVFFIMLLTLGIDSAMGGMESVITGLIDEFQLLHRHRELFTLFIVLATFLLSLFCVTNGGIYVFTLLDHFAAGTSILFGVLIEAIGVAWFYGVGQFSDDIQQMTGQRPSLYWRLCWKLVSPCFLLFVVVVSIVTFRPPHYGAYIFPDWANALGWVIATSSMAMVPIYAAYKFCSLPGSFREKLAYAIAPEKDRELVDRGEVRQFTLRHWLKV

Row | SMILES | IC50 [1] [nM] | half-life [2] [h] | IC50 [3] [nM] | IC50 [4] [nM] | half-life [5] [h] | IC50 [6] [nM] | IC50 [7] [nM] | IC50 [9] [nM] | other results
1 | CN[C@H]1CCc2ccccc2[C@@H]1c1ccc(Cl)c(Cl)c1 | 91 | 1.68 | 766 | 8 | 1.77 | > 10000 |  |  | 
2 | CN(C)C[C@H]1Cc2ccccc2[C@H](c2ccc(Cl)c(Cl)c2)C1 (mixture of isomers) | 339 |  | 309 |  |  |  |  |  | 
3 | N[C@@H]1Cc2ccccc2[C@@H](c2ccc(Cl)c(Cl)c2)C1 | 408 |  | 731 |  |  |  |  |  | 
4 | CN(C)[C@@H]1Cc2ccccc2[C@H](c2ccc(Cl)c(Cl)c2)C1 | 273 |  | 164 |  |  |  |  |  | 
5 | CN[C@@H]1Cc2ccccc2[C@@H](c2ccc(Cl)c(Cl)c2)C1 | 62 | 2 |  | 1160 | > 5 | > 25000 | > 25000 | 5260 | IC50 [8]: 2320 nM
6 | CNC[C@@H]1Cc2ccccc2[C@@H](c2ccc(Cl)c(Cl)c2)C1 | 103 | 1.55 | 126 | 917 | > 5 | > 25000 | > 25000 | 2170 | 
7 | CN(C)C[C@@H]1Cc2ccccc2[C@H](c2ccc(Cl)c(Cl)c2)C1 (racemic) | 332 |  | 565 |  |  |  |  |  | 
8 | NCC[C@H]1Cc2ccccc2[C@@H](c2ccc(Cl)c(Cl)c2)C1 | 50 | > 5 |  | 13800 | > 5 | > 25000 | > 25000 | 1640 | IC50 [8]: 1510 nM
9 | CN(C)[C@H]1Cc2ccccc2[C@@H](c2ccc(Cl)c(Cl)c2)C1 | 319 |  | 98 |  |  |  |  |  | 
10 | CN[C@H]1CCc2ccccc2[C@H]1c1ccc(Cl)c(Cl)c1 | 1620 | 0.1 | 7260 | 495 | 0.917 | > 10000 |  |  | 
11 | CN(C)[C@@H]1Cc2ccccc2[C@@H](c2ccc(Cl)c(Cl)c2)C1 | 176 |  | 174 |  |  |  |  |  | 
12 | CN[C@H]1CC[C@@H](c2ccc(Cl)c(Cl)c2)c2ccccc21 [SERTRALINE] |  |  |  | 1400 | > 2 | > 10000 |  | 310 | 
13 | CN[C@H]1Cc2ccccc2[C@@H](c2ccc(Cl)c(Cl)c2)C1 |  | > 5 |  | 2780 | > 5 | > 25000 | 17100 | 10100 | fraction unbound at 2 h [10]: 0.01; concentration at 2 h [11]: 344 ng/mL; concentration at 2 h [12]: 96 ng/mL; IC50 [8]: 1600 nM; Drug uptake [13]: 6021 ng; inhibition [14]: Dose-dependent effect; Activity [15]: Non-toxic; Drug uptake [16]: 2830 ng; inhibition in vivo at 10 mg/kg [17]: 21%; fCmax [18]: 440 nM; inhibition in vivo at 100 mg/kg [19]: 30%; concentration at 2 h [20]: 164 ng/mL; inhibition in vivo at 30 mg/kg [21]: 50%; Drug uptake [22]: 13571 ng
14 | NCC[C@@H]1Cc2ccccc2[C@H](c2ccc(Cl)c(Cl)c2)C1 | 32 | > 5 |  | 265 | > 5 | > 25000 | > 25000 | 3760 | IC50 [8]: 13100 nM
15 | CNCCCN1c2ccccc2CCc2ccccc21 [DESIPRAMINE] |  |  |  |  |  |  |  |  | Kp at 2 h [23]: 40
16 | CNC[C@H]1Cc2ccccc2[C@@H](c2ccc(Cl)c(Cl)c2)C1 | 484 |  | 372 |  |  |  |  |  | 
17 | CN[C@@H]1CCc2ccccc2[C@H]1c1ccc(Cl)c(Cl)c1 | 212 | 0.333 | 1640 | 57 | 1.58 | > 10000 |  |  | 
18 | N[C@@H]1Cc2ccccc2[C@H](c2ccc(Cl)c(Cl)c2)C1 | 894 |  | 855 |  |  |  |  |  | 
19 | CNC[C@@H]1Cc2ccccc2[C@H](c2ccc(Cl)c(Cl)c2)C1 | 111 | > 5 | 210 | 154 | > 5 | > 25000 | > 25000 | 6020 | IC50 [8]: 2000 nM
20 | CN[C@@H]1Cc2ccccc2[C@H](c2ccc(Cl)c(Cl)c2)C1 | 281 | > 5 |  | 20 | > 5 | > 25000 | > 25000 | > 25000 | IC50 [8]: 5270 nM
21 | CNC[C@H]1Cc2ccccc2[C@H](c2ccc(Cl)c(Cl)c2)C1 |  | > 5 |  | 41 | > 5 | > 25000 | 20100 | 7690 | IC50 [8]: 1610 nM
22 | CN[C@H]1Cc2ccccc2[C@H](c2ccc(Cl)c(Cl)c2)C1 |  | > 5 |  | 67 | > 5 | > 25000 | > 25000 | > 25000 | 
23 | N[C@H]1Cc2ccccc2[C@@H](c2ccc(Cl)c(Cl)c2)C1 | 175 |  | 174 |  |  |  |  |  | 
24 | CN[C@@H]1CCc2ccccc2[C@@H]1c1ccc(Cl)c(Cl)c1 | 559 | 0.917 | 112 | 33 | 0.917 | 7600 |  |  | 
